NALP1 yeast inh: inhibitors of NALP1 inflammasome in yeast. S. cerevisiae NALP1/ASC/caspase-1 growth, X-gal OD620, 72 h. inhibition, % at 10 µM. 280,000 compounds, 0.61% hits. AID 2071; in the data active means inhibition mostly above about 24%, no sharp cut-off; inactive means mostly below about 32%
Mot1-301 SUMO: inhibitors of SUMOylation pathway: yeast Mot1-301 growth rescue; S. cerevisiae Mot1-301 growth rescue, ATP luminescence, 38.5C; percent above DMSO median, 100 means doubled; growth rescue, % at 18.8 µM; 320,000 compounds, 1% hits;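 active means every valid replicate shows activation above 250% relative to neutral control wells; inactive means the rest, any valid replicate at or below 250%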;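 further: OY570 slx delta 5 strain wells were the positive control but not used for scaling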
IMP-1 inhibitor: blocks Pseudomonas aeruginosa IMP-1 metallo-beta-lactamase. purified IMP-1, nitrocefin hydrolysis, epi-absorbance fluorescence. inhibition, % at 5.6 µM. 290,000 compounds, 0.45% hits;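 active means inhibition above the mean plus 3 SD of all compounds in the same screening run, cut at about 4.5% in these data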;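 further: 0% = IMP-1 with DMSO and 100% = DMSO wells lacking enzyme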
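Material – recombinant IMP-1 enzyme, purified · Amount – IMP-1 0.2 nM before substrate addition · Medium – HEPES buffer pH 7.1 with ZnSO4 and Brij 35 · Timing – 25 °C, 15 min preincubation, 25 min reaction · Measured by – plate fluorescence quenching by hydrolysis product, ex 480/em 530 nm · Read-out – percent enzyme inhibition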
PolyA inh: blocks polyadenylation in yeast reporter cells. S. cerevisiae SKY197-pL101 polyadenylation reporter, beta-gal luminescence; efflux-impaired pdr1/pdr3 knockout yeast; score 100 = 6 SD above DMSO. activity score, % at 12 µM. 300,000 compounds, 0.02% hits. AID 1875;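 active means lowest replicate activity score at least 50, where 100 means six control SD above control mean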;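 further: yeast exposed to compound for 9 h at 30 °C; higher score means more reporter readthrough which indicates perturbed polyadenylation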
NALP3 yeast inh: NALP3 inhibition in yeast. Yeast reconstituted NLRP3/ASC/caspase-1, beta-gal luminescence, 24 h. inhibition, % at 10 µM. 330,000 compounds, 0.39% hits. AID 2825;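 active means inhibition of 50% or more; inactive means inhibition below 50%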;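 further: plate controls were induced DMSO wells for no effect and uninduced yeast grown without galactose for full effect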
VIM-2 inhibitor: blocks Pseudomonas aeruginosa VIM-2 metallo-beta-lactamase; purified VIM-2, nitrocefin hydrolysis, epi-absorbance fluorescence; inhibition, % at 5.6 µM; 290,000 compounds, 0.89% hits; AID 1527;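 active means inhibition above the mean of all tested compounds plus 3 SD, cutoff set per screening run, cut at about 7.5% in these data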;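 further: red hydrolysis product quenches plate fluorescence so inhibitors raise well fluorescence; 0% = enzyme with DMSO and 100% = DMSO without enzyme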
Mot1 SUMO dose: SUMO pathway inhibitors in yeast Mot1-301 growth. shares compounds with Mot1-301 SUMO. S. cerevisiae Mot1-301 galactose growth, ATP luminescence, 24 h; -100 = growth of slx-deleted rescue strain. growth activity, percent, % at 42 µM. 2,300 tested, under 10 active. AID 493004;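 active means Signal drops as the depositor expects, and the fitted half-maximal dose is no more than ten times the top valid tested dose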;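 further: more negative values mean stronger growth rescue toward the control strain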
Active calls of the source: *; u = inconclusive; x = no result shown; + = active, no number; [ ] = remark or other dose. A selection: hits, their analogues and other compounds. The true share with any hit is near 2.9%.

SMILES	NALP1 yeast inh	Mot1-301 SUMO	IMP-1 inhibitor	PolyA inh	NALP3 yeast inh	VIM-2 inhibitor	Mot1 SUMO dose
N#Cc1cccc(Nc2c3c(nc4ccccc24)CCC3)c1	16	-2	-2	-3	13	2	x
CN(C)S(=O)(=O)N1CCc2ccccc2C1	18	+	-3	17	-21	-2	0
O=C(COc1ccc([N+](=O)[O-])cc1)Nc1ccc(C(=O)NCc2cccnc2)cc1	10	481*	-2	22	4	0	0
COc1ccc(N2CCN(C(=O)COC(=O)c3ccc(-n4nc(C)cc4C)cc3)CC2)cc1	x	-3	x	x	15	x	x
O=C(Cn1ncc2c1-c1ccccc1OC2)Nc1ccc(Cl)cn1	26	3	-2	-1	-16	0	x
Cc1ccccc1-c1nc2ccc(Cl)cc2c(=O)n1O	0	613*	-1	u	19	-3	-1
Cc1cccc(N2C(=O)CSC2c2cccnc2)c1 (stereo unspecified)	-10	686*	2	11	2	-2	0
CCOCCCNC(=O)C(c1ccc(OC)cc1)N(Cc1cccs1)C(=O)c1ccccn1 (stereo unspecified)	0	522*	-3	x	8	-5	-1
c1ccc2c(c1)[nH]c1c(N3CCN(C4CCCCC4)CC3)ncnc12	x	739*	-1	12	10	4	-1
CCc1nnc(NC(=O)CSc2ccc(-c3ccc(-n4cccn4)cc3)nn2)s1	x	781*	x	-4	-2	x	0
CCC(=O)c1ccc(OCC(=O)OCC(=O)NCC2CCCO2)cc1 (stereo unspecified)	0	-10	-3	11	9	-2	x
CCCCCC(=O)Nc1cccc2ccccc12	-5	-17	-1	2	6	0	x
CS(=O)(=O)c1ccc(Cl)c(NC(=O)CSc2nnc(-c3cccs3)n2N)c1	x	-5	x	x	18	x	x
CCN(c1cccc(C)c1)S(=O)(=O)c1cc2c3c(c1)CCN3C(=O)CC2	x	3	x	2	17	x	x
CCOC(=O)C1=C(C)OC(N)=C(C#N)C1c1cccc(C)c1 (stereo unspecified)	12	2	-3	13	-6	-2	x
C=CCNc1nnc(SC2CC(=O)N(c3ccc(OCCC)cc3)C2=O)s1 (stereo unspecified)	-28	+	-1	5	19	-2	-2
CCS(=O)c1ccccc1C(=O)O (stereo unspecified)	7	392*	-3	-9	0	-1	0
O=C(c1ccco1)N1CCN(CC(=O)N2c3ccccc3CCc3ccccc32)CC1	0	368*	0	-19	13	-1	0
CCN(C(=O)CSc1nc(N)cc(N)n1)C1CCS(=O)(=O)C1 (stereo unspecified)	2	10	-2	-20	9	0	x
COC(=O)c1ccccc1SC(CC(=O)c1ccccc1)c1ccc(F)cc1 (stereo unspecified)	x	461*	-2	-14	10	0	0
O=C(O)CC(CN1C(=O)c2ccccc2C1=O)c1ccccc1 (stereo unspecified)	x	18	x	25	12	x	x
CCOc1ccc(C2CC(=O)NC2=O)cc1 (stereo unspecified)	0	-3	-5	-6	17	-4	x
O=[N+]([O-])c1cccc(-c2n[nH]c(=S)n2-c2ccccc2)c1	x	-19	-3	7	14	-1	x
CN(C)C(=O)c1cc(C(=O)c2ccc(C(F)(F)F)cc2F)c[nH]1	7	500*	-3	8	2	-2	0
Cc1ccccc1C(=O)NNC(=S)Nc1cccc(C(F)(F)F)c1	21	405*	-2	4	4	-2	0
SMILES	NALP1 yeast inh	Mot1-301 SUMO	IMP-1 inhibitor	PolyA inh	NALP3 yeast inh	VIM-2 inhibitor	Mot1 SUMO dose
Cc1cc(C(=O)Nc2c(F)cc(F)cc2Br)n(-c2ccccc2)n1	20	-18	-1	14	10	1	x
CCOC(=O)/C(=N\Nc1ccccc1Cl)N1CC(C)OC(C)C1 (stereo unspecified)	x	173	-2	-14	14	0	x
CCN1C(=O)c2ccccc2S(=O)c2ccc(C(=O)NCc3ccc(OC)cc3)cc21 (stereo unspecified)	29	x	0	2	5	-1	x
O=C(CC(Nc1ccc(F)cc1)c1ccccc1)c1ccccc1 (stereo unspecified)	19	-17	-1	-20	6	-2	x
COc1ccccc1CC(=O)N1CCC(n2nccc2NC(=O)C2CCOC2)CC1 (stereo unspecified)	20	-4	-1	6	18	-1	x
CC(=O)/C=C/n1c(=S)oc2ccccc21	66	421*	-4	-9	x	-1	-2
Cc1ccc2cc(C)c3nnc(SCC(=O)NCc4ccco4)n3c2c1	7	-20	-5	0	15	7	x
C[C@H](CCC(=O)O)[C@H]1CC[C@H]2[C@@H]3[C@H](O)C[C@@H]4C[C@H](O)CC[C@]4(C)[C@H]3CC[C@]12C	x	11	x	x	23	x	x
COCCN(CCOC)c1cc(C)c(C#N)c2nc3ccccc3n12	10	511	-5	7	6	-2	x
Cn1c(=O)c2c(nc(Cl)n2CC(=O)NC2(C#N)CCCCC2)n(C)c1=O	x	14	x	8	12	x	x
Cc1ccc(CC2C(=O)N(c3ccccc3)C(=O)C2C)cc1 (stereo unspecified)	16	5	-1	1	5	-1	x
CCc1cc(=O)oc2cc(C)cc(OCC(=O)NCc3cccnc3)c12	2	3	-4	-9	-2	6	x
COc1ccc(S(=O)(=O)N(CC(=O)NCc2ccco2)c2ccccc2OC)cc1	9	87	-3	16	3	-2	x
COC(C(=O)Nc1ccnn1C1CCN(Cc2cnn(C)c2)CC1)c1ccccc1 (stereo unspecified)	13	497*	-2	24	7	0	0
COC(=O)CSc1ccc(S(=O)(=O)N2CCCCCC2)cc1[N+](=O)[O-]	-6	520*	-3	-13	11	-3	1
Clc1ccc(OCCCN2CCc3ccccc3C2)c(Br)c1	3	17	-1	-7	37	-1	x
Cc1ccccc1OCc1nc(-c2ccccc2)no1	37	390*	-3	0	39	0	-1
CC(NC(=O)C12CC3CC(CC(C3)C1)C2)c1ccc(F)cc1 (stereo unspecified)	30	-9	-2	-7	-9	-1	x
CC1=C(C(N)=O)C(c2ccccn2)n2nc(SCc3ccccc3Cl)nc2N1 (stereo unspecified)	0	384*	-4	12	16	-2	0
Cc1ccc(S(=O)(=O)NCC(=O)OCC(=O)c2ccc(Br)s2)cc1	14	747*	-1	5	10	-2	0

Source: PubChem BioAssay
